NR2E3 ag-1 = activates human NR2E3 receptor | hit rate 0.35% among 360,000 | AID 602229 | inhibition of corepressor binding, % at 3.98 µM | Q9Y5X4 | CHO-S Gal4-NCOR/VP16-NR2E3 two-hybrid, luciferase;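 active = inhibition above the mean of all tested compounds plus 3 SD, cut at about 70% in these data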;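 also: 0% = DMSO with NR2E3 transfected cells and 100% = cells lacking NR2E3 construct; higher means lower luciferase signal from less NR2E3 corepressor binding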
PG9 binder = PG9 antibody binding by small molecule; TR-FRET gp120-PG9 antibody binding; inhibition, % at 6.7 µM; hit rate 0.43% among 360,000; in the data active = inhibition above about 8.5%
Rev-erbA mod = modulators of human Rev-erb alpha DNA binding; Rev-erbα–FITC-DNA binding, fluorescence polarization, 90 min; activity, % at 10 µM; hit rate 0.79% among 370,000; AID 1259318;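 active = activity above about 14%, limit read from the data; passing the limit was not always enough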;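 also: 0% = DMSO wells with 35 nM protein and 100% = DMSO wells with 750 nM protein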
Target sequence (P20393 whole entry, looked up): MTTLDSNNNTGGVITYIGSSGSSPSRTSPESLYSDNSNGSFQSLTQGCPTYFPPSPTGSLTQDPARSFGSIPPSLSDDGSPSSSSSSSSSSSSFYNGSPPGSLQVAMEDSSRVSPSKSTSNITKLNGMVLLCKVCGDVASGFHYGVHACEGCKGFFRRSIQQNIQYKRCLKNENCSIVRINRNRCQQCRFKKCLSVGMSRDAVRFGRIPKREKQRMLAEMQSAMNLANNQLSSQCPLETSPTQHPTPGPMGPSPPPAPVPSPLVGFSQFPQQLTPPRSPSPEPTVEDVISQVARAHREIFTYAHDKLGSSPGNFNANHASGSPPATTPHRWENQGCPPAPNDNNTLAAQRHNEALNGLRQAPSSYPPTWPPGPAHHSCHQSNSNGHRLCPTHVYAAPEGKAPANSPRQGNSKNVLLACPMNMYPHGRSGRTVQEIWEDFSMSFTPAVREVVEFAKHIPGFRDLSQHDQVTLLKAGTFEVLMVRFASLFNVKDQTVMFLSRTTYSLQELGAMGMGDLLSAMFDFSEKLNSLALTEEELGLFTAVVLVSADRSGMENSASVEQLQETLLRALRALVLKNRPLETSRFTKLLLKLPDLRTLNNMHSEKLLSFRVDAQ
NR2E3 ag-2 = NR2E3 (human) agonism; GST-NR2E3/biotin-RetCOR TR-FRET, 1536-well; inhibition of corepressor binding, % at 4.78 µM; hit rate 0.12% among 320,000; AID 2300;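 active = percent inhibition above the cutoff of mean plus 3 SD of all tested compounds, set per screening campaign, cut at about 20% in these data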;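 also: 0% = DMSO wells and 100% = biotin wells as full block of FRET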
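System: GST-tagged NR2E3 plus biotinylated RetCOR corepressor; Buffer or medium: pH 7.5 Tris-based buffer; Probe or stimulus: RetCOR corepressor, biotinylated, 7 nM; Doses: compound at 4.8 µM, single dose; Schedule: 5 h incubation at 4 °C; Technique: time-resolved FRET; Evaluation: percent inhibition of TR-FRET ratio; Replication: one well per compound, singlicate testing.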
NR2E3 ag confirm = NR2E3 agonism confirmed in two-hybrid assay. hit rate 51% among 2,300. shares compounds with NR2E3 ag-1. CHO-S mammalian two-hybrid NR2E3-NCOR, luciferase luminescence. inhibition, % at 3.98 µM. AID 624378;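 active = average inhibition above a cutoff equal to the mean inhibition of all tested compounds plus one SD, cut at about 70% in these data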;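 also: 0% = DMSO in NR2E3 cells and 100% = DMSO in cells lacking NR2E3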
GAL4-VP16 luc = counter-screen for NR2E3 agonists: GAL4-VP16 reporter inhibitors | shares compounds with NR2E3 ag-1 | CHO-S GAL4-VP16 luciferase reporter, luminescence | inhibition, % at 3.98 µM | hit rate 29% among 2,300 | AID 624379;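 active = mean inhibition above a cutoff equal to the average over all tested compounds plus one standard deviation, cut at about 70% in these data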;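 also: luciferase from a UAS reporter driven by GAL4-VP16 transactivation; 0% = DMSO with VP16-transfected cells and 100% = DMSO with cells lacking VP16; higher means less reporter light so more repression of VP16 activity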
The depositor's hits bear a star; . = no result given. Most compounds without a hit are left out; they make up all but 1.5% or so of the library.

SMILES | NR2E3 ag-1 | PG9 binder | Rev-erbA mod | NR2E3 ag-2 | NR2E3 ag confirm | GAL4-VP16 luc
NS(=O)(=O)c1ccc(CNc2ncnc3sccc23)cc1 | 23 | -1 | -7 | -5 | . | .
COc1ccc(-n2c(COc3ccc(C)cc3)nnc2SCC(=O)Nc2ccc(S(=O)(=O)Nc3cc(C)nc(C)n3)cc2)cc1 | . | . | 0 | . | . | .
COCCCNC(=O)c1ccc2c(c1)NC(=O)C(C)(C)O2 | . | . | -4 | . | . | .
COc1ccc2oc(C(=O)Nc3nnc(C)s3)c(C)c2c1 | -131 | 0 | 2 | 2 | . | .
Cc1ccc(S(=O)(=O)N2CCN(c3ncnc4scc(-c5ccccc5)c34)CC2)cc1 | -32 | -1 | -4 | . | . | .
O=C(NCCCN1CCN(c2ccc(F)cc2)CC1)Nc1ccccc1 | . | . | 1 | . | . | .
COC(=O)c1cn(NC(=O)Cc2cccc(OC)c2)c(=O)c2ccccc12 | 1 | -2 | -2 | -4 | . | .
O=C(CCCc1ccccc1)c1ccc2c(c1)OCCO2 | 64 | 0 | 8 | 2 | 21 | 12
CC(Cl)C(=O)N1CCC(C(=O)NCC2COc3ccccc3O2)CC1 (stereo not given) | . | . | 1 | . | . | .
Oc1ccc(O)c(C=NNC(=S)NC2CC3CC2C2C=CCC32)c1 (stereo not given) | 53 | 0 | -1 | . | -18 | -34
C[C@@H]1CCN(C2CC2)S(=O)(=O)c2ccc(N3CC[C@H](O)C3)cc2O1 | . | . | -3 | . | . | .
COc1ncccc1-c1nnn(-c2ccc(C)cc2)n1 | -90 | -2 | -7 | 3 | . | .
CC1CCCN(c2ncnc3c2cnn3-c2ccc(Cl)cc2)C1 (stereo not given) | 92* | 1 | 0 | 1 | 83* | 69
Cc1ccc(Nc2c(-c3ccccn3)nc3cc(C)ccn23)cc1 | 68 | -4 | 4 | 2 | 99* | 87*
COc1ccccc1N1CCN(C(=O)c2cc3c(C)nc4ccccc4c3o2)CC1 | 68 | -2 | 5 | 1 | 62 | 56
COc1cc(C)c(NC(=O)COc2cccc3c2OC(C)(C)C3)cc1OC | 62 | . | . | -4 | 10 | 41
CC(=O)N1CCN(c2cc(C)nc3nc(C)nn23)CC1 | . | . | -2 | . | . | .
FC(F)(F)c1ccccc1-n1c(-c2ccco2)n[nH]c1=S | 63 | 1 | -2 | 0 | 20 | 3
Cc1cc(C(=O)O[C@@H]2CCC[C@@]3(C(=O)N(Cc4ccccc4)c4ccccc43)[C@H]2NC(=O)CCc2ccccc2)no1 | . | . | 4 | . | . | .
CC(=O)Nc1cccc(NC(=O)CSc2nnc3ccc(-c4ccccn4)nn23)c1 | 3 | -1 | 0 | 0 | . | .
COc1ccc2oc(C(=O)OCC(=O)N3CCN(S(=O)(=O)c4ccc(C)cc4)CC3)c(C)c2c1 | 70* | -1 | 8 | 3 | 86* | 72*
Cc1ccc(-n2c(C)nc3c(cnn3-c3ccc(F)cc3)c2=O)cc1C | 55 | 0 | 1 | 0 | 88* | 60
CN1CCN(Cc2c(O)ccc3occ(C(=O)c4ccccc4)c23)CC1 | -8 | 2 | 1 | -3 | . | .
CC(=O)Nc1cc(C(F)(F)F)ccc1N1CCOCC1 | -17 | -1 | -5 | 5 | . | .
COc1ccc(-n2c(SCC(=O)Nc3ccc(S(=O)(=O)Nc4nccs4)cc3)nnc2-c2ccccc2)cc1 | . | . | -7 | . | . | .
SMILES | NR2E3 ag-1 | PG9 binder | Rev-erbA mod | NR2E3 ag-2 | NR2E3 ag confirm | GAL4-VP16 luc
O=c1c2cc(Br)ccc2[nH]c(=S)n1Cc1ccccn1 | 8 | -4 | 1 | 2 | . | .
Cc1cc(NC(=O)CSc2nc3ccsc3c(=O)n2CCCCC(=O)O)no1 | 20 | 1 | 1 | 4 | . | .
C=CC[C@@H]1NN2C(=O)[C@@H](CCc3ccccc3)[C@@H]3c4ccccc4C=NN3[C@@H]2c2ccccc21 | . | . | 6 | . | . | .
O=C(CSc1nnc(-c2cccnc2)n1Cc1ccco1)Nc1cc(Cl)ccc1F | . | . | 2 | . | . | .
Cc1onc(-c2ccccc2Cl)c1C(=O)Nc1nc2c(s1)CCCC2 | 82* | -1 | -3 | 5 | 86* | -41
C=CCCC(=O)N[C@H]1CC[C@@]23CCCN2C(=O)CCC[C@H]3[C@H]1C | . | . | -1 | . | . | .
CCOc1ccc(CCNC(=O)COC(=O)Cc2c[nH]c3ccccc23)cc1OCC | -5 | 0 | -4 | 3 | . | .
CN(C(=O)COc1cc(=O)n(C)c2ccccc12)c1ccc(Cl)cc1 | -8 | 1 | 2 | 2 | . | .
CC(C)(C)c1ccc(/C=N/Nc2ccc(C(=O)O)cc2)cc1 | 50 | -3 | -5 | 0 | 65 | -33
O=c1[nH]cnc2cc(-c3ccccc3)sc12 | -71 | 1 | 2 | 1 | . | .
COC(=O)CSc1nnc(-c2c[nH]c3ccccc23)o1 | -15 | 0 | 1 | -4 | . | .
CCCN1CCS(=O)(=O)N(Cc2cn(Cc3ccccc3)nn2)C(C(=O)OC)C1 (stereo not given) | . | . | 3 | . | . | .
NC(=S)NN=C1c2ccccc2-c2cc(Br)ccc21 | 85* | 0 | 10 | . | -5 | -27
Cc1cccc(NC(=O)CSc2nc3ccccc3c(=O)n2C)c1C | 81* | 2 | 4 | . | 91* | 80*
O=C(NCCc1ccccc1F)c1ccc2c(c1)ncn2C1CCCCC1 | . | . | -1 | . | . | .
CCN(c1ccc(NC(=O)COC(=O)c2cc3ccccc3oc2=O)cc1)C(C)C | -26 | -3 | 0 | 7 | . | .
Cc1ccc(CNC(=O)c2cc3c(C)nc4ccccc4c3o2)cc1 | 86* | 0 | -5 | -1 | 93* | 78*
CCCCC(=O)O[C@]1(C(=O)CO)CCC2C3CCC4=CC(=O)CC[C@]4(C)C3[C@@H](O)C[C@@]21C (stereo not given in full) | . | . | 0 | . | . | .
Cc1ccc(NS(=O)(=O)c2ccc3c(c2)NC(=O)CCS3)cc1C | 54 | 2 | 5 | -1 | -2 | 22
CCn1c(C)cc(C(=O)COC(=O)c2ccccc2[N+](=O)[O-])c1C | 105* | . | . | . | 89* | 87*
CN(CC#Cc1ccccc1)C(N)=NC(=O)/C=C/c1cccc(C(F)(F)F)c1 | . | . | -2 | . | . | .
Nc1c(CC(=O)O)cccc1C(=O)c1ccccc1 | . | . | -4 | . | . | .
COc1ccc(-c2noc(CCCCC(=O)N3CCN(c4cc(C)ccc4C)CC3)n2)cc1 | 99* | -1 | -4 | . | 97* | 84*

Bioassay records as filed in PubChem BioAssay.
